Screens: PubChem, several laboratories
Rows were chosen to be rich in hits. Some 11% of all compounds tested hit in one or more screens of this group.
TNAP act mid DEA = human TNAP enzyme activators, primary screen, biochemical, luminescent, intermediate phosphate acceptor level. activation factor at 20 µM. purified TNAP, CDP-star luminescence, 100 mM DEA, 30 min; stronger effect = higher value; scale: 0 levamisole-inhibited, 1 vehicle-only enzyme. Alkaline phosphatase, tissue-nonspecific isozyme (Homo sapiens), P05186. 64,000 tested, under 10 active. AID 813, 2007;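 active = activation factor of at least 2 at 20 µM, relative to controls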
S1P1 ag-PAM = S1P1 agonists and agonism potentiators, primary screen, cell-based, primary and confirmation screens, CRE-bla reporter | Sphingosine 1-phosphate receptor 1 (Homo sapiens), P21453 | S1P1 CRE-bla cells, forskolin, beta-lactamase FRET, potentiator mode; S1P1 agonist co-added at EC20, 2 nM; 100% = saturating reference agonist, 0% = basal | activation, % at 9.5 µM | 56,000 compounds, 0.57% hits | AID 449, 2006;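 active = activation above a cutoff set at the mean activation of all tested compounds plus 3 SD, cut at about 54% in these data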;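 also: forskolin at 4 µM as EC80 and the EC20 agonist is SEW2871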
M1 agonist = M1 muscarinic receptor agonists, primary screen, CHO-M1 cells, Fluo-4 calcium, agonist mode; 64,000 compounds, 3% hits; Fluo-4 calcium fluorescence; stronger effect = higher value; Muscarinic acetylcholine receptor M1; B-score at 10 µM;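 active = fluorescence rise, raw or as B-score row- and column-corrected plate score, outside the 99.7% band of its plate's samples, either direction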
S1P3 agonist = human S1P3 receptor agonists, primary screen, cell-based, primary and confirmation, NFAT-BLA reporter; Sphingosine 1-phosphate receptor 3 (Homo sapiens), Q99500; S1P3 NFAT-BLA reporter cells, agonism, FRET ratio; relative to 1 µM S1P, basal subtracted; activation, % at 4.5 µM; 60,000 compounds, 0.1% hits; AID 373, 2006;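 active = activation above the screen-wide mean plus 3 SD, cut at about 4.5% in these data, passing the limit was not always enough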
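Measure – % activation relative to 1 µM S1P (100%), per plate · System – stable CHO line with human S1P3, Gα16, NFAT-BLA reporter · Timing – cells plated overnight, compound 4 h 37 °C, substrate 2 h RT · Technique – fluorescent BLA substrate, ex 405 nm, em 460/535 nm ratio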
M1 antagonist = antagonists of rat M1 muscarinic receptor; 64,000 compounds, 3.4% hits; AID 628, 2007; Muscarinic acetylcholine receptor M1 (Rattus norvegicus), P08482; B-score at 10 µM; CHO-M1 cells, Fluo-4 calcium, ACh EC80 antagonist mode; stronger effect = lower value;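 active = calcium fluorescence response, raw or row-and-column corrected B-score, differing from the plate sample mean either way at a set confidence level, mostly lower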
D1 allo mod = D1 CRE-luciferase signal change, two-sided – cell-based, HEK293 D1, dopamine EC30, D1 allosteric modulator project, primary screen. D(1A) dopamine receptor (Homo sapiens), P21728. dopamine EC30 potentiation; actives deviate in either direction. B-score at 10 µM. 58,000 compounds, 5.9% hits;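 active = luminescence count or its row- and column-corrected plate score outside the 99.7% band of the plate's sample wells, on either side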
Target sequence (P21728 whole entry, looked up): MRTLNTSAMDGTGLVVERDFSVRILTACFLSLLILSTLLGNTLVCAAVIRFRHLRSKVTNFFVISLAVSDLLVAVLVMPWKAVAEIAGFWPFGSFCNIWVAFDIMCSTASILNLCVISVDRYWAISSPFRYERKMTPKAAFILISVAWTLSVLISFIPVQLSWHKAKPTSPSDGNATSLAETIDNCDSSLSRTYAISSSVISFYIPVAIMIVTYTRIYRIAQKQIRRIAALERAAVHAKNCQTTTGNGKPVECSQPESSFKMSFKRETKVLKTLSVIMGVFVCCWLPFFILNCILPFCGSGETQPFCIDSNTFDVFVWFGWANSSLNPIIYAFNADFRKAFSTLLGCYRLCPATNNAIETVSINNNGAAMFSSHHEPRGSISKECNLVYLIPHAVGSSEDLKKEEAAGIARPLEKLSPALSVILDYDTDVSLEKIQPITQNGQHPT
M1 antag conf = rat M1 muscarinic receptor antagonists, confirmation, CHO cells, Fluo-4 calcium, duplicate; shares compounds with M1 antagonist; AID 677, 2007; ACh EC80 antagonism; stronger effect = lower value; calcium response (max-min fluorescence) at 10 µM; 1,700 compounds, 43% hits;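 active = calcium response below the same-plate mean of wells given acetylcholine alone at its 80%-effect dose, minus 3 SD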
mGluR4 antag = human mGluR4 response to M1 antagonist hits, M1 allosteric modulator project, cell-based, antagonist mode, secondary assay 1. CHO-mGluR4 calcium flux, Fluo-4 fluorescence, glutamate EC80; stronger effect = lower value. 1,700 compounds, 0.9% hits. fluorescence response (max-min) at 10 µM. AID 678, 2007. shares compounds with M1 antagonist;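 active = fluorescence response below the plate's average for near-maximal glutamate wells, less 3 SD of those wells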;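 also: raw unnormalized fluorescence span taken in the window right after glutamate addition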
Each line names hits and unclear results; the compound was inactive in the other large screens (follow-up assays come after a bar, where shown).

Cc1ccc(Cn2c(Sc3ncccn3)nc3c2c(=O)[nH]c(=O)n3C)cc1	none (no result: S1P1 ag-PAM, S1P3 agonist)
CCOC(=O)N1CCC(NC(=O)CN2C(=O)C(CC)Oc3ccc(C)cc32)CC1 (stereo not given)	M1 antagonist -5.7 | M1 antag conf inactive | mGluR4 antag inactive
Oc1c(C(c2ccccc2)N2CCc3ccccc3C2)sc2ncnn12 (stereo not given)	none
c1ccc2c(c1)nc(-c1ccncc1)n1nnnc21	none
Cc1nc(NC2=NCN(C3CCCCC3C)CN2)nc2ccccc12 (stereo not given)	M1 antagonist -4.9 | M1 antag conf 258 | mGluR4 antag inactive
O=C(c1cnn2ccccc12)N(Cc1ccco1)C1CCCC1	M1 antagonist -4.6 | M1 antag conf 396 | mGluR4 antag inactive
Cc1ccc(S(=O)(=O)N2CCN(C3CCN(Cc4ccccc4)CC3)CC2)cc1	M1 antagonist -15 | M1 antag conf 292 | mGluR4 antag inactive
Cc1onc(-c2ccccc2)c1C(=O)Nc1nnc(COc2ccc(Cl)cc2)s1	none
Cc1cc(N2CCC(N(C)C3CCCC3)CC2)nc2cc(O)ccc12	M1 antagonist -0.69 (no result: D1 allo mod) | M1 antag conf 579 | mGluR4 antag inactive
O=S(=O)(c1ccccc1)N1CCN(C2CCN(Cc3ccccc3)CC2)CC1	M1 antagonist -7.5 (no result: S1P1 ag-PAM) | M1 antag conf 244 | mGluR4 antag inactive
C=CCn1c(=O)c(C(=O)Nc2ccccc2C(=O)OCC)c(O)c2ccccc21	M1 antagonist -2.5 | M1 antag conf inactive | mGluR4 antag inactive
COc1cc(NC(=O)Cc2nn(C)c(=O)c3ccccc23)cc(OC)c1	none (no result: S1P1 ag-PAM, S1P3 agonist)
N#Cc1cn(Cc2ccccc2)c2ccccc12	M1 antagonist -1.9 | M1 antag conf inactive | mGluR4 antag inactive
CCN(CC)c1ccc(C2CC(=O)NC3=C2C(=O)CC(C)(C)C3)cc1 (stereo not given)	M1 antagonist -3.2 | M1 antag conf 381 | mGluR4 antag inactive
CCCCC(=O)Nc1ccc(C(=O)N2CCN(C)CC2)cc1	none (no result: S1P1 ag-PAM)
CN1C(=C2C(=O)OC(C)(C)OC2=O)Sc2ccccc21	none
C[N+]12CCC(CC1)C(OC(=O)C(O)(c1ccccc1)c1ccccc1)C2 (stereo not given)	M1 antagonist -16 | M1 antag conf 16 | mGluR4 antag inactive
CC(=O)c1c(C)[nH]c(C(=O)OCC(=O)Nc2ncc(Cl)c(C)c2Cl)c1C	M1 antagonist -15 | M1 antag conf inactive | mGluR4 antag inactive
COc1ccc(N2C(=O)C(Cl)=C(Nc3c(C)n(C)n(-c4ccccc4)c3=O)C2=O)cc1	M1 antagonist -3.8 | M1 antag conf 427 | mGluR4 antag inactive
O=C(CN1CCCC1)N1c2ccccc2Sc2ccccc21	M1 antagonist -19 | M1 antag conf inactive | mGluR4 antag inactive
O=C(NCc1ccc2c(c1)OCO2)c1ccc(CN2CCOCC2)cc1	none
CCCOC(=O)c1ccc(OCC(O)CN2CCN(C(=O)c3ccccc3)CC2)cc1 (stereo not given)	M1 antagonist -2 | M1 antag conf inactive | mGluR4 antag inactive
Cc1cc(C(=O)OCC(=O)Nc2cc(C)on2)c2ccccc2n1	M1 antagonist -6.1 | M1 antag conf inactive | mGluR4 antag inactive
O=C(CC1Oc2ccccc2NC1=O)NC1CC1 (stereo not given)	M1 antagonist -3.9 | M1 antag conf inactive | mGluR4 antag inactive
CC(C)c1nnc(NC(=O)Cc2cccs2)s1	none
Cc1nc(NC2=NCN(CCCN3CCOCC3)CN2)nc2c(C)cccc12	M1 antagonist -7.4 | M1 antag conf 48 | mGluR4 antag inactive
COC(=O)Nc1nnc(Cc2ccccc2)s1	M1 antagonist -17 | M1 antag conf inactive | mGluR4 antag inactive
CC1CCN(CCCn2c(=S)[nH]c3ccccc3c2=O)CC1	none
CCCc1nc(SCC(=O)NCc2ccc3c(c2)OCO3)c2c(=O)n(C)c(=O)n(C)c2n1	none
O=c1c2ccccc2nnn1CSc1nnc(C2COc3ccccc3O2)n1-c1ccccc1 (stereo not given)	S1P3 agonist 9.0, M1 antagonist -2.4 | M1 antag conf inactive | mGluR4 antag 159
CC1(C)NC(=O)N(CNc2cc(Cl)ccc2Cl)C1=O	none
COC(=O)c1cc(Br)c(=O)n(Cc2ccc(OC)c(OC)c2)c1	none (no result: D1 allo mod)
O=S(=O)(c1ccc(Oc2ccc(Br)cc2)cc1)N1CCOCC1	none
O=c1[nH]c2ccccc2n1CCCN1CCN(C(c2ccccc2)c2ccccc2)CC1	none
CCOCCCNc1nc(=S)[nH]c2cc(OC)c(OC)cc12	M1 antagonist -2.9 | M1 antag conf inactive | mGluR4 antag inactive
COC(=O)COc1ccc(S(=O)(=O)Nc2ccc(NC(C)=O)cc2)cc1C	M1 antagonist -3.1 | M1 antag conf inactive | mGluR4 antag inactive
Nc1nc2n(c1C(=O)c1ccccc1)CCC2	none (no result: M1 agonist, M1 antagonist)
Cc1cc(N(C)C)nc(SC(C)C)n1	none
COn1c(=O)c(-c2ccc(Cl)cc2)[n+]([O-])c2ccccc21	none
N#CCOc1nc(N2CCOCC2)nc(N2CCOCC2)n1	none
COC(=O)c1[nH]c2ccccc2c1NC(=O)CCN1CCN(C2CCCCC2)CC1	M1 antagonist -3.7 | M1 antag conf 389 | mGluR4 antag inactive
c1ccc2c(c1)[nH]c1c(N3CCSCC3)ncnc12	M1 antagonist -2.9 (no result: D1 allo mod) | M1 antag conf inactive | mGluR4 antag inactive
O=C(O)CCCC(=O)Nc1ccc(Br)cc1C(=O)O	none
CCCCN(C)C(=O)C1CCN(C/C(C)=C/c2ccccc2)CC1	M1 antagonist -4 | M1 antag conf 520 | mGluR4 antag inactive
CCN1CCc2c(C#N)c(N3CCCCC3)nc(NCc3ccccc3)c2C1	none
CCOc1ccccc1NC(=O)c1cnc2n(c1=O)CCS2	none (no result: D1 allo mod)
COc1cccc(-c2nc(CS(=O)(=O)CC(=O)NCCCN3CCc4ccccc4C3)c(C)o2)c1	M1 antagonist -1.8 | M1 antag conf inactive | mGluR4 antag inactive
